This note sets out measurements from ChEMBL document CHEMBL4000161, “Rearranged 6/6/5/6-Fused Triterpenoid Acids from the Stems of Kadsura coccinea” (J Nat Prod, 2016).

Holding throughout (format): functional, cell-based
Assay [1] deals with SMMC-7721. Briefly: Cytotoxicity against human SMMC7721 cells assessed as decrease in cell viability after 48 hrs by MTS assay. The conditions noted are these: SMMC-7721, 48 h. The procedure, abridged: (§1)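 Cells kept in RPMI-1640 or DMEM with 10% FBS, 37 °C, 5% CO2. Seeded at 1 × 10^5 cells/mL; adherent lines left 12 h to attach, suspension cells (HL-60) seeded just before dosing. Triplicate wells at various concentrations for 48 h; MTS then 4 h at 37 °C; lysis in 20% SDS/50% DMF; OD 490 nm. IC50 by Reed and Muench method.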

Assay [2] deals with HeLa. Kind of assay: Cytotoxicity against human HeLa cells assessed as decrease in cell viability after 48 hrs by MTS assay. The method, boiled down: as §1
Assay [3] relates to SW480. Kind of assay: Cytotoxicity against human SW480 cells assessed as decrease in cell viability after 48 hrs by MTS assay. The conditions noted are these: SW480, 48 h. The method, boiled down:
as §1

In assay [4] the test system is MCF7. Briefly: Cytotoxicity against human MCF7 cells assessed as decrease in cell viability after 48 hrs by MTS assay. As to conditions: MCF7, 48 h. The procedure, abridged:
as §1

Assay [5] has as its system A549. Kind of assay: Cytotoxicity against human A549 cells assessed as decrease in cell viability after 48 hrs by MTS assay. As to conditions: A549, 48 h. The procedure, abridged:
as §1

Assay [6] deals with HL-60. Kind of assay: Cytotoxicity against human HL60 cells assessed as decrease in cell viability after 48 hrs by MTS assay. The conditions noted are these: HL-60, 48 h. The procedure, abridged: as §1

Where only a bound is given, the exact number is not on record here.

As to `C=C1[C@@H]([C@H](C)C[C@@H]2C=C(C)C(=O)O2)CC[C@@]2(C)C3=CC[C@H]4C(C)(C)[C@H](O)CC[C@]4(C)[C@@H]3C[C@@H]12`, the half-inhibitory concentration (IC50) in assay [1] was more than 40 µM; in assay [2], 18.6 µM; in assay [3] it was 25.4 µM; in assay [4] it was 13.6 µM; in assay [5] it was more than 40 µM; in assay [6], 7.36 µM.

Regarding `C=C1[C@@H]([C@H](C)C[C@@H](O)/C=C(\C)C(=O)O)CC[C@@]2(C)C3=CC[C@H]4C(C)(C)[C@H](OC(C)=O)CC[C@]4(C)[C@@H]3C[C@@H]12`, the IC50 in assay [1], in assay [2], in assay [3], in assay [4], in assay [5] and in assay [6] was more than 10 µM in each case.

`C=C1[C@@H]([C@H](C)CC/C=C(/C)C(=O)O)CC[C@@]2(C)C3=CC[C@H]4C(C)(C)C(=O)CC[C@]4(C)[C@@H]3C[C@@H]12`: the IC50 in assay [1], in assay [2], in assay [3], in assay [4], in assay [5] and in assay [6] was more than 10 µM each time.

As for `C/C(=C/CC[C@@H](C)C1=C(CO)[C@@H]2C[C@@H]3C(=CC[C@H]4C(C)(C)C(=O)CC[C@]34C)[C@]2(C)CC1)C(=O)O`, the 50% inhibitory concentration (IC50) in assay [1], in assay [2], in assay [3], in assay [4], in assay [5] and in assay [6] was more than 10 µM each time.

Consider `CC(=O)O[C@@H]1CC[C@]2(C)[C@@H]3C[C@H]4[C@@](C)(O)[C@@H]([C@H](C)CC/C=C(/C)C(=O)O)CC[C@@]4(C)C3=CC[C@H]2C1(C)C`, for which the half-maximal inhibitory concentration (IC50) in assay [1], in assay [2], in assay [3], in assay [4], in assay [5] and in assay [6] was more than 10 µM in each case.

In the case of `CC(=O)O[C@@H]1CC[C@]2(C)[C@@H]3C[C@H]4C(CO)=C([C@H](C)CC/C=C(/C)C(=O)O)CC[C@@]4(C)C3=CC[C@H]2C1(C)C`, the half-maximal inhibitory concentration (IC50) in assay [1], in assay [2], in assay [3], in assay [4], in assay [5] and in assay [6] was more than 10 µM in each case.

Take `C=C1[C@@H]([C@H](C)CC/C=C(/C)C(=O)O)CC[C@@]2(C)C3=CC[C@H]4C(C)(C)[C@@H](O)CC[C@]4(C)[C@@H]3C[C@@H]12`: the IC50 in assay [1], in assay [2], in assay [3], in assay [4], in assay [5] and in assay [6] was more than 10 µM throughout.

For the molecule `C=C1[C@@H]([C@H](C)CC(=O)/C=C(\C)C(=O)O)CC[C@@]2(C)C3=CC[C@H]4C(C)(C)[C@H](OC(C)=O)CC[C@]4(C)[C@@H]3C[C@@H]12`, the IC50 in assay [1] was 11.6 µM; in assay [2] it was 7.77 µM; in assay [3] it was 5.99 µM; in assay [4], 4.61 µM; in assay [5], 13 µM; in assay [6], 3.11 µM.

As for `C=C1[C@@H]([C@H](C)C[C@H]2C=C(C)C(=O)O2)CC[C@@]2(C)C3=CC[C@H]4C(C)(C)[C@H](O)CC[C@]4(C)[C@@H]3C[C@@H]12`, the 50% inhibitory concentration (IC50) in assay [1] came out at 25 µM; in assay [2] it was 12.3 µM; in assay [3] it was 20.1 µM; in assay [4] it was 15.6 µM; in assay [5], 27.1 µM; in assay [6], 10.4 µM.

`CC(=O)O[C@@H]1CC[C@]2(C)[C@@H]3C[C@H]4C(C=O)=C([C@H](C)CC/C=C(/C)C(=O)O)CC[C@@]4(C)C3=CC[C@H]2C1(C)C`: the IC50 in assay [1], in assay [2], in assay [3], in assay [4], in assay [5] and in assay [6] was more than 10 µM in each case.

`C=C1[C@@H]([C@H](C)CC/C=C(/C)C(=O)O)CC[C@@]2(C)C3=CC[C@H]4C(C)(C)[C@H](O)CC[C@]4(C)[C@@H]3C[C@@H]12`: the IC50 in assay [1], in assay [2], in assay [3], in assay [4], in assay [5] and in assay [6] was more than 10 µM in each case.

`C=C1[C@@H]([C@H](C)CC/C=C(/C)C(=O)O)CC[C@@]2(C)C3=CC(=O)[C@H]4C(C)(C)[C@H](OC(C)=O)CC[C@]4(C)[C@@H]3C[C@@H]12`: the IC50 in assay [1], in assay [2], in assay [3], in assay [4], in assay [5] and in assay [6] was more than 10 µM each time.

In the case of `CC(=O)O[C@@H]1CC[C@]2(C)[C@@H]3CC4=C(CO)[C@@H]([C@H](C)CC/C=C(/C)C(=O)O)CC[C@@]4(C)C3=CC[C@H]2C1(C)C`, the 50% inhibitory concentration (IC50) in assay [1], in assay [2], in assay [3], in assay [4], in assay [5] and in assay [6] was more than 10 µM in each case.

As for `C=C1[C@@H]([C@H](C)CC/C=C(/C)C(=O)O)CC[C@]2(C)[C@H]1C[C@H]1[C@@]3(C)CCC(=O)C(C)(C)[C@@H]3C[C@@H]3O[C@@]312`, the concentration for half-maximal inhibition (IC50) in assay [1], in assay [2], in assay [3], in assay [4], in assay [5] and in assay [6] was more than 10 µM throughout.

`CC(=O)O[C@H]1C(=O)[C@@]2(C)[C@H]([C@H](OC(=O)c3ccccc3)[C@]3(O)C[C@H](OC(=O)[C@H](O)[C@@H](NC(=O)c4ccccc4)c4ccccc4)C(C)=C1C3(C)C)[C@]1(OC(C)=O)CO[C@@H]1C[C@@H]2O` [PACLITAXEL]: the IC50 in assay [1], in assay [2], in assay [3], in assay [4], in assay [5] and in assay [6] was less than 0.008 µM each time.
